From PubChem BioAssay
DNA FID counter: displaces DNA intercalator in HCV helicase counter-screen. 0.17% of 290,000 active. DNA fluorescent intercalator displacement, fluorescence. inhibition, % at 7.9 µM; in the data active = inhibition above about 37%;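 note: higher means more ethidium bromide displaced from hairpin DNA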
SR-BI DiI-HDL act: enhances SR-BI lipid uptake from DiI-HDL. CHO ldlA[mSR-BI] cells, DiI-HDL uptake fluorescence, 3 h; 100 = double the neutral-control signal. AID 504775. 0.096% of 320,000 active. activation, % at 12.5 µM;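 active = mean replicate activation of at least 60% and every replicate at or above 60%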
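Material – SR-BI-overexpressing, LDLR-lacking CHO cells · Medium – BSA-supplemented, HEPES-buffered Ham's F12, pH 7.4 · Doses – single concentration · Times – compound with DiI-HDL co-incubation, 3 h at 37 °C · Measured by – bottom-read fluorescence, 550/595 nm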
TMEM16A act: activates or potentiates the mouse TMEM16A chloride channel; Q8BHY3; HEK293 TMEM16A/YFP-H148Q/I152L, iodide quench fluorescence; active compounds read low; B-score at 10 µM; 0.3% of 340,000 active;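 active = fluorescence-ratio B-score plate-corrected deviation score at least 3 library SD below zero, with starting fluorescence score within 5 deviations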;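 note: channel opened by trigger with iodide after compound preincubation; score built on the fluorescence ratio of max minus min over baseline; more negative score means more quench and so TMEM16A activation or potentiation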
Kir21 block: blocks the mouse Kir2.1 inward-rectifier potassium channel | HEK293-Kir2.1, FluxOR thallium flux fluorescence; active compounds read low | AID 1672 | 0.85% of 310,000 active | B-score at 10 µM;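 active = fluorescence ratio B-score at or below minus 3 SD of library scores, with starting-brightness B-score within 2 SD, cut at about -4.2 in these data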;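 note: channel flux triggered by added potassium and thallium sulfate stimulus; B-score of peak minus minimum fluorescence over baseline after thallium stimulus; more negative B-score means stronger Kir2.1 block with less thallium influx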
Target sequence (P35561 whole entry, looked up): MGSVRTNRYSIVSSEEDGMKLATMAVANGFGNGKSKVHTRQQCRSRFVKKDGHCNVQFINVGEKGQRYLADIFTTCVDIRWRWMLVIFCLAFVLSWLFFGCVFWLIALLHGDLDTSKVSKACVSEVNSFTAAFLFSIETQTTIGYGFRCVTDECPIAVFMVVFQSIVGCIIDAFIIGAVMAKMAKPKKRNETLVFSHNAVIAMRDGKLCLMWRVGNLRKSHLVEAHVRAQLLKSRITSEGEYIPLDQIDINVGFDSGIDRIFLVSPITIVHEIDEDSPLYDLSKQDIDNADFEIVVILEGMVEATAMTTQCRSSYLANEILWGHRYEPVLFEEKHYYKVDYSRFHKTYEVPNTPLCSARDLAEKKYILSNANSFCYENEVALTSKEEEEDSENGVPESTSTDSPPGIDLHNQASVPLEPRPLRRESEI
TMEM16A inh: blocks the mouse calcium-activated chloride channel TMEM16A. Q8BHY3. 1.2% of 310,000 active. HEK293 TMEM16A/YFP iodide influx fluorescence, ionomycin. AID 588511. normalized B-score (activity score, 25-100; higher = stronger inhibition) at 10 µM;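 active = ratio plate-corrected score three or more library SD toward inhibition, starting fluorescence score within five deviations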;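 note: score derived from kinetic fluorescence span divided by baseline fluorescence per well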
SR-BI DiI inh: inhibitors of mouse SR-BI mediated HDL lipid uptake; ldlA[mSR-BI] CHO cells, DiI-HDL uptake fluorescence, 3 h; inhibition, % at 12.5 µM; Q61009; AID 488896; 0.96% of 320,000 active;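 active = mean replicate inhibition of at least 70% and a set share of replicates each scoring 70 or more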
Hits are given with their value; 0 = inactive; - = no result given. The list is not random: actives were taken first. Their share in the collection is about 3%.

SMILES	DNA FID counter	SR-BI DiI-HDL act	TMEM16A act	Kir21 block	TMEM16A inh	SR-BI DiI inh
O=C(Nc1ccccc1C(=O)Nc1nnc(C(F)(F)F)s1)c1ccccc1	0	0	-6.18	0	100	0
CCOC(=O)c1cccc(NC(=O)CSc2nnc(COc3ccccc3)n2CC)c1	0	0	0	0	0	0
COC(=O)C1CCN(Cc2ccc(OCCCN3CCN(c4ccc([N+](=O)[O-])cc4)CC3)cc2)CC1	0	0	0	0	25	0
Cc1cc2c3c([nH]c2cc1S(=O)(=O)NCc1ccc(CN2CCCCCC2)o1)CCCC3=O	0	0	0	0	0	0
N#CC1C(=O)NC(=O)C(C#N)C12CCCC(C(F)(F)F)C2 (stereo unspecified)	-	0	0	-	-	0
COc1ccc(CCNC(=O)Cn2cccc2C(=O)c2ccccc2C)cc1OC	0	0	0	-5.02	0	0
COc1ccc(-c2nc(-n3c(C)c(C(C)=O)c(C(C)=O)c3C)sc2C)cc1	0	0	0	0	0	0
COc1cccc(CN2CCN(S(=O)(=O)c3ccc(Cl)s3)CC2)c1	0	0	0	0	0	0
COc1ccc([N+](=O)[O-])cc1NC(=O)c1ccc(-n2nc(C)cc2C)cc1	0	0	0	0	0	90
Cc1cc(=O)oc2cc(OCC(=O)N3CCCC3)c(Cl)cc12	-	0	0	-	-	0
CCN(Cc1ccccc1)Cc1ccc(OCc2ccccc2)c(OC)c1	0	0	0	0	0	0
COc1cc(/C=C2\COC/C(=C\c3cc(OC)c(OC)c(OC)c3)C2=O)cc(OC)c1OC	0	0	0	0	-	83.3
CCn1ccnc1CN1CCc2c([nH]c3ccccc23)C1CC(C)C (stereo unspecified)	0	0	0	0	0	0
COc1ccc(CCC(=O)OCC(=O)N2CCN(S(=O)(=O)c3ccc(C)cc3C)CC2)cc1	-	0	0	-	-	0
Cc1cc(NC(=O)/C=C/c2ccccc2Cl)n(-c2nc3ccccc3[nH]2)n1	0	0	0	0	0	95.5
COc1cc(/C=C/c2ccc3cccc(O)c3n2)cc(Br)c1OC	0	0	0	0	0	82
COc1cc(C2C3=C(COC3=O)Oc3cc4c(cc32)OCO4)cc(OC)c1OC(C)=O (stereo unspecified)	-	0	0	-	-	0
C/C(=N\Nc1cc(C)nc(NCc2ccccc2)n1)c1ccc([N+](=O)[O-])cc1	0	0	0	0	0	86
O=[N+]([O-])c1ccc(O)c2ncccc12	0	0	0	0	0	0
COc1ccccc1OCC(=O)NCCSCc1ccc(Cl)cc1	0	0	0	-4.7	0	0
S=C(Nc1ccc(Oc2ccccc2)cc1)NC1CCCCC1	0	0	0	0	0	0
NNC(=O)c1ccc(N2CCc3ccccc32)c([N+](=O)[O-])c1	0	0	0	0	0	79
CC(=O)c1cccc(NC(=O)C(C)OC(=O)c2ccc(-n3cnnn3)cc2)c1 (stereo unspecified)	-	0	0	-	-	0
COc1cc(NC(=O)c2c(-c3ccccc3Cl)noc2C)c2ncccc2c1	-	-	0	0	0	-
Oc1ccccc1CN1CCC(C(O)(c2ccccc2)c2ccccc2)CC1	0	0	0	-5.2	0	0
SMILES	DNA FID counter	SR-BI DiI-HDL act	TMEM16A act	Kir21 block	TMEM16A inh	SR-BI DiI inh
COc1ccccc1N1CCN(C(=O)CCC(=O)N2CCN(c3ccc(F)cc3)CC2)CC1	0	0	0	0	0	0
CCN1C(=O)/C(=C2\C=Cc3ccccc3N2CC)SC1=S	0	0	0	0	0	74
CC(=O)NCCOc1cccc2ccccc12	0	0	0	0	0	0
O=C(c1ccccc1)c1coc(-c2ccccc2)c1	-	0	0	-	-	0
O=C(Cc1n[nH]c(=O)c2ccccc12)OCC(=O)c1ccccc1	-	0	0	-	-	0
N#Cc1ccccc1COC(=O)CCCC1=NS(=O)(=O)c2ccccc2N1	0	0	0	0	0	0
Cc1ccc(NC(=O)/C(C#N)=C(\N)C(Cl)(Cl)Cl)nc1	0	0	-11.1	0	0	0
Cc1ccc(NC(=O)COc2ccccc2)cc1S(=O)(=O)N1CCCCCC1	-	0	0	0	25	0
